MsrA act – activators of bovine methionine sulfoxide reductase A; 360,000 tested, 0.3% active; activation, % at 10.6 µM; purified bovine MsrA, absorbance read-out; AID 602163; in the data active = activation above about 7.5%;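 also: 0% = vehicle and 100% = reference activator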
Rev-erbA mod – modulates human Rev-erb alpha binding to DNA. P20393. Rev-erbα–FITC-DNA binding, fluorescence polarization, 90 min. activity, % at 10 µM. 370,000 tested, 0.79% active. AID 1259318;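 active = activity above about 14%, limit read from the data; passing the limit was not always enough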;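 also: 0% = DMSO wells with 35 nM protein and 100% = DMSO wells with 750 nM protein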
HGIII-sPLA2 inh – Blocks human group III sPLA2 activity; Q9NZ20; QFRET BODIPY PC-A2 liposome hydrolysis, fluorescence; inhibition, % at 12.2 µM; 370,000 tested, 0.56% active;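 active = inhibition above mean plus 3 SD of compounds lying within the high and low control bounds, cut at about 19% in these data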;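 also: 0% = median of test compound wells and 100% = no enzyme DMSO wells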
MsrA inhibitor – bovine MsrA inhibition; purified bovine MsrA, absorbance read-out; AID 651718; 360,000 tested, 0.75% active; inhibition, % at 15.5 µM; in the data active = inhibition above about 4.5%;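 also: 0% = vehicle wells with enzyme and 100% = reference inhibitor wells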
ARFGAP1 inh – inhibits rat ARF GTPase activating protein 1 | AID 651572 | Q62848 | 360,000 tested, 0.26% active | inhibition, % at 16.5 µM | Arfgap1-stimulated ARF1 GTP hydrolysis, GDP FP detection;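 active = inhibition above a per-plate limit, mean inhibition of low control wells plus 3 SD, cut at about 25% in these data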;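 also: 0% = DMSO wells with enzyme and 100% = wells lacking Arfgap1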
Target sequence (Q62848 1-136 limits assumed): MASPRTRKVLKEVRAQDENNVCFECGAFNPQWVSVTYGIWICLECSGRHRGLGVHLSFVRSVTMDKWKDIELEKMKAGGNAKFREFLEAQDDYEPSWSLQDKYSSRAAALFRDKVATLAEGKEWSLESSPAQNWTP
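Repeats: one replicate per compound; assay system: rat Arfgap1 catalytic domain, aa 1-136; times: enzyme reaction 120 min at 25 °C after 20 min preincubation; detection: FP of antibody-bound GDP Alexa 633 tracer, ex 620/em 688 nm; benchmarks: high control wells lacking Arfgap1, low control full reaction with DMSO; reagent: human ARF1(Δ1-17)-GTP substrate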
ASAP1 inh – inhibitors of human ASAP1 ArfGAP activity; Q9ULH1; ASAP1-stimulated ARF1 GTP hydrolysis, GDP FP detection; inhibition, % at 16.5 µM; 360,000 tested, 0.19% active; in the data active = inhibition above about 25%;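 also: 0% = vehicle with enzyme and substrate and 100% = no enzyme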
Target sequence (Q9ULH1 325-724 limits assumed): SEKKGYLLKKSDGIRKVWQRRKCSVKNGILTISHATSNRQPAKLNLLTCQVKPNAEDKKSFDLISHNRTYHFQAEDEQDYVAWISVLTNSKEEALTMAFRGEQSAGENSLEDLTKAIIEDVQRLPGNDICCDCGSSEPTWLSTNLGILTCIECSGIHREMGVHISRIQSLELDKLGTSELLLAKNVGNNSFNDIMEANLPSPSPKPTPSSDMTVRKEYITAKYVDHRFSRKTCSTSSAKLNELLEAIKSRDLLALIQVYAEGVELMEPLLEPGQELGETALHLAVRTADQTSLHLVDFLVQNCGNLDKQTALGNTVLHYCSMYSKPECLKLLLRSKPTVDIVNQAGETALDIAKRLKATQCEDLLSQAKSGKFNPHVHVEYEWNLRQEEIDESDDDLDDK
MsrA activ conf – bovine methionine sulfoxide reductase A activation confirmed; shares compounds with MsrA act; purified bovine MsrA, absorbance read-out; activation, % at 10.6 µM; 1,000 tested, 12% active; in the data active = activation above about 4%;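 also: enzyme coupled to thioredoxin and thioredoxin reductase with NADPH; 0% = vehicle wells and 100% = reference activator wells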
* hit, by the source's call; . = no result shown. The list is not random: actives were taken first. Their share in the collection is about 2.7%.

SMILES	MsrA act	Rev-erbA mod	HGIII-sPLA2 inh	MsrA inhibitor	ARFGAP1 inh	ASAP1 inh	MsrA activ conf
N#Cc1ccccc1OCCCN1CCC(C(O)(c2ccccc2)c2ccccc2)CC1	8.3*	8	-25	-1	-9	5	-2
COc1cccc(/C=C/C(=O)OCC(=O)NCCC2=CCCCC2)c1OC	-3	3	2	0	-5	1	.
O=C(Nc1cccc(S(=O)(=O)NCc2ccco2)c1)c1cc(-c2ccc(F)cc2)nc2ccccc12	-1	-1	-22	2	8	7	.
CS(=O)(=O)N1CCN(C(=O)c2ccc(Cl)s2)CC1	16*	-1	4	-1	-8	0	-1
C[C@H]1[C@H](NC(=O)/C(=N/OC(C)(C)C(=O)O)c2csc(N)n2)C(=O)N1S(=O)(=O)O (stereo in doubt)	.	-3	.	.	.	.	.
CC(NC(=O)Cn1cccc1C(=O)c1ccccc1)c1ccccc1 (centres undefined)	12*	3	-4	0	15	6	-2
Cc1cccc(C)c1NC(=O)N1CCC(n2c(=O)[nH]c3ccccc32)CC1	7.8*	4	-1	-1	4	7	-1
CCc1nc2ccc(C(=O)NCCCn3ccnc3)cn2c1N(C)CCCc1ccccc1	0	-1	-18	-1	3	12	.
Nc1ncnc2nc(SCc3ccccc3)[nH]c12	7.8*	1	2	0	-7	1	0
CN1C(=S)N(c2cccnc2)C(=O)/C1=C\c1ccc(N(C)C)cc1	0	7	14	1	10	-21	.
O=C(CN1C(=O)CSc2ncccc21)NCCN1CCOCC1	-3	-8	-6	-1	-2	3	.
C=C1C2CCC(C2)C1(C)C (centres undefined)	.	-1	.	.	.	.	.
COc1cc2c(cc1OC)C(=O)C(Br)CC2 (centres undefined)	14*	.	.	.	.	.	-3
O=C(COc1ncnc2ccccc12)NCCC1=CCCCC1	-3	-3	1	0	-2	9	.
O=C(O)c1ccc(-c2nc(-c3ccccc3)c(-c3ccccc3)[nH]2)cc1	-4	-2	-18	3	10	-3	.
CCCc1nc2c(c(=O)c3ccccc3n2C)c(=O)n1-c1ccc(F)cc1	-5	-1	-3	0	13	7	.
O=C(c1ccc(Cl)cc1Cl)N1CCC(c2nc3c(nnn3Cc3ccco3)c(=O)[nH]2)CC1	23*	0	-40	1	4	1	1
Cc1cc(C)cc(NS(=O)(=O)c2ccc(NC(=O)c3ccccc3C(=O)O)cc2)c1	-6	3	-3	-1	0	5	.
CC(C)(C)OC(=O)NCC(=O)Oc1cc2oc(=O)cc(-c3ccccc3)c2cc1Cl	-5	-1	-11	2	-1	-9	.
COc1cc(Nc2ccc(C(=O)O)cc2[N+](=O)[O-])cc(OC)c1	9.7*	3	9	2	-6	3	8.1*
c1ccc(-c2nc(NC3CC3)nc(-n3ccnc3)n2)cc1	14*	6	4	0	-3	-17	-2
Nn1c(SCC(=O)Nc2ccc(F)c(F)c2)nnc1C1CCCCC1	9.3*	0	6	0	8	-10	-2
O=C(NCCN1CCc2ccccc2C1)Nc1ccc([N+](=O)[O-])cc1	-4	1	21*	3	3	-5	.
O=C(COC(=O)Cc1ccsc1)Nc1ccccc1	25*	3	-5	1	-4	-20	2
CC(C)(C)c1ccc(C(=O)Nc2cc(Cl)ccc2C(=O)O)cc1	.	-4	-34	.	.	.	.
SMILES	MsrA act	Rev-erbA mod	HGIII-sPLA2 inh	MsrA inhibitor	ARFGAP1 inh	ASAP1 inh	MsrA activ conf
CCCc1cc(=O)oc2c(CN3CCN(C)CC3)c(O)c(Cl)cc12	13*	-5	-4	2	-13	-15	0
CCOc1ccc(-c2nnc(-c3cccnc3)o2)cc1OCC	9.2*	0	6	2	1	-2	1
O=C(NC1CCCCN(Cc2cccc(F)c2)C1=O)c1cccc(C(F)(F)F)c1 (centres undefined)	.	-6	0	.	.	.	.
CCc1cccc(NC(=O)c2cccc3c2C(=O)N(C2CCCCC2)C3)c1	8.6*	.	.	.	.	.	-1
Cc1cc(NC(=O)CCSc2nc(-c3ccco3)cc(C(F)(F)F)n2)n(-c2ccccc2)n1	18*	4	-20	0	13	9	1
O=C(Nc1cccnc1Cl)c1cccs1	17*	-1	2	-1	-13	-4	-1
CCOC(=O)c1cnc(Nc2nc3ccccc3o2)nc1CSc1nnc(C)s1	15*	-4	0	1	5	-5	1
CCCCCCCCCCCCOC(=O)CS(=O)(=O)O	.	-8	.	.	.	.	.
Nn1cnnc1N/N=C/c1ccc(Cl)c([N+](=O)[O-])c1	18*	0	-2	1	4	6	1
C=CCN(c1cccc(C(F)(F)F)c1)S(=O)(=O)c1cccc(C(=O)OCC(=O)Nc2ccccc2)c1	8.3*	8	-8	2	-1	13	-1
O=C(Nc1ccc(Cl)cn1)c1ccccc1[N+](=O)[O-]	-4	2	2	0	4	-1	.
O=C(NCc1ccco1)C1CCCN(S(=O)(=O)c2cccs2)C1 (centres undefined)	.	-1	-1	.	.	.	.
COCC(=O)N1CCC(C(=O)NCC2COc3ccccc3O2)CC1 (centres undefined)	.	-4	6	.	.	.	.
CC(=O)c1ccc(S(=O)(=O)N2CCN(c3ccnc4cc(Cl)ccc34)CC2)cc1	-2	2	-16	-1	5	-5	.
O=C(OCC#CCSc1nnc(-c2cccc3ccccc23)o1)c1ccc(C(F)(F)F)cc1	.	3	-2	.	.	.	.
COCCCNc1nc2c(-c3cccc(C)c3)nnn2c2ccccc12	-1	24	2	0	4	-11	.
COc1ccc(CNS(=O)(=O)/C=C/c2ccccc2CNC(=O)OC(C)(C)C)cc1	.	4	-9	.	.	.	.
N[C@H](C(=O)Nc1ccc(Cl)cc1C(=O)c1ccc[nH]1)c1ccccc1	.	-3	10	.	.	.	.
Cc1cccnc1C(NC(=O)C1CCN(Cc2ccc(Cl)cc2)CC1)c1ccc(F)cc1 (centres undefined)	-1	5	-5	0	1	16	.
CC(C)OC(=O)CCC/C=C\C[C@@H]1[C@@H](/C=C/[C@@H](O)COc2cccc(C(F)(F)F)c2)[C@H](O)C[C@@H]1O	.	-2	.	.	.	.	.
Nc1ccc(C(=O)OCc2nc3ccccc3s2)cc1	-4	-1	-4	0	4	3	.

Compound activity from PubChem.
